Laboratory results reported in ChEMBL document CHEMBL5532699, “Design, docking optimization, and evaluation of biotin-PEG4-1,8-naphthalimide as a potent and safe antitumor agent with dual targeting of ferroptosis and DNA” (RSC Med Chem, 2024).
Calls of active or inactive are those of the source. No cut-off for these calls is given here.

Legend:
[1] = system: MGC-803; assay: Induction of cell cycle arrest in human MGC-803 cells assessed as accumulation of cells at G2/M phase at 50 uM incubated for 24 hrs by PI staining based flow cytometry (Rvb=12.91%); assay type: functional
[2] = system: U-251; assay: Antiproliferative activity against human U-251 cells incubated for 48 hrs by MTT assay; assay type: functional, cell-based; details: U-251, 48 h
Method in brief: (§1)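 Monolayer cells in DMEM with 10% FBS, penicillin and streptomycin, 37°C, 5% CO2. Exponentially growing cells were seeded in 96-well plates and exposed to compound for 48 h. MTT was then added for 4 h at 37°C. Medium was removed, formazan dissolved in DMSO, and OD read at 490 nm. Each plate had five replicate wells, and assays were repeated three times per line.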

[3] = system: MDA-MB-231; assay: Antiproliferative activity against human MDA-MB-231 cells incubated for 48 hrs by MTT assay; assay type: functional, cell-based; details: MDA-MB-231, 48 h; method in brief: as §1
[4] = system: HCT-116; assay: Antiproliferative activity against human HCT-116 cells incubated for 48 hrs by MTT assay; assay type: functional, cell-based; details: HCT-116, 48 h; method in brief: as §1
[5] = Cytotoxicity against HK-2 cells incubated for 48 hrs by MTT assay; assay type: toxicity, cell-based; details: human; method in brief: as §1
[6] = Metabolic stability in male CD-1 mouse liver microsomes assessed as half life at 2 uM incubated for 60 min in the presence of NADPH by LC-MS/MS analysis; assay type: ADME, Microsome
Method in brief: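 Male CD-1 mouse liver microsomes at 0.5 mg/mL final in 100 mM phosphate buffer, pH 7.4. Mixture was preincubated with 1 mM NADPH (PBS only for the negative control) for 10 min at 37°C. Reaction was started with test compound at 2 µM final. Aliquots were taken at 0.5, 15, 30, 45 and 60 min into cold methanol with internal standard, centrifuged, and the supernatant analysed by LC-MS/MS.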

[7] = system: MGC-803; assay: Antitumor activity against human MGC-803 cells xenografted in nude mouse assessed as tumor inhibition ratio at 48 mg/kg, ip administered once every two days for 21 days relative to control; assay type: functional; details: MGC-803, 504 h, time 21 day
Method in brief: (§2)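 1×10^6 tumor cells injected s.c. into the right flank of nude mice. At mean tumor volume 60–80 mm³, animals randomized to vehicle or treatment groups (n = 6). Compound in 5% v/v DMSO/saline given i.p. every 2 days. Tumor size and weight recorded; volume = lw²/2 from length and width. Body weight tracked as the systemic toxicity index.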

[8] = Toxicity in nude mouse xenografted with human MGC-803 cells assessed as reduction in body weight at 24 to 48 mg/kg, ip administered once every two days for 21 days; assay type: organism-based; details: in vivo, 504 h, dose 24-48 mg/kg, time 21 day; method in brief: as §2
[9] = Toxicity in nude mouse xenografted with human MGC-803 cells assessed as pathological changes in heart at 12 to 48 mg/kg, ip administered once every two days for 21 days by H and E staining based analysis; assay type: organism-based; details: in vivo, 504 h, dose 12-48 mg/kg, time 21 day
Method in brief: (§3)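 Nude mice carrying s.c. xenografts (1×10^6 cells, right flank) randomized at 60–80 mm³ (n = 6), dosed i.p. every 2 days in 5% v/v DMSO/saline. Major organs examined by H&E staining at 200× magnification.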

[10] = system: MGC-803; assay: Antitumor activity against human MGC-803 cells xenografted in nude mouse assessed as tumor inhibition ratio at 12 mg/kg, ip administered once every two days for 21 days relative to control; assay type: functional; details: MGC-803, 504 h, time 21 day; method in brief: as §2
[11] = system: U-251; assay: Antitumor activity against human U-251 cells xenografted in nude mouse assessed as tumor inhibition ratio at 24 mg/kg, ip administered once every two days for 21 days relative to control; assay type: functional; details: U-251, 504 h, time 21 day; method in brief: as §2
[12] = Toxicity in nude mouse xenografted with human U-251 cells assessed as pathological changes in heart at 24 to 48 mg/kg, ip administered once every two days for 21 days by H and E staining based analysis; assay type: organism-based; details: in vivo, 504 h, dose 24-48 mg/kg, time 21 day; method in brief: as §3
[13] = Toxicity in nude mouse xenografted with human U-251 cells assessed as pathological changes in liver at 24 to 48 mg/kg, ip administered once every two days for 21 days by H and E staining based analysis; assay type: organism-based; details: in vivo, 504 h, dose 24-48 mg/kg, time 21 day; method in brief: as §3
[14] = Toxicity in nude mouse xenografted with human U-251 cells assessed as pathological changes in lung at 24 to 48 mg/kg, ip administered once every two days for 21 days by H and E staining based analysis; assay type: organism-based; details: in vivo, 504 h, dose 24-48 mg/kg, time 21 day; method in brief: as §3
[15] = system: MGC-803; assay: Induction of DNA damage in human MGC-803 cells assessed as increase in phosphorylated H2AX protein level at Ser139 residue at 25 to 50 uM incubated for 24 hrs by Western blot analysis; assay type: functional, cell-based; details: dose 25-50 µM
Method in brief: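 MGC-803 cells treated 25 or 50 μM for 24 h, lysed in ice-cold 1% SDS/Tris-HCl pH 7.5 buffer with EDTA, NaCl and protease inhibitors, spun 12,000g 18 min. Protein quantified by BCA; 40–50 μg resolved on 10% SDS-PAGE, transferred to PVDF, milk-blocked 2 h, primary antibody overnight, HRP secondary 1 h at RT. ECL detection with densitometry.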

[16] = system: MGC-803; assay: Induction of cell cycle arrest in human MGC-803 cells assessed as accumulation of cells at S phase at 25 uM incubated for 24 hrs by PI staining based flow cytometry (Rvb=28.00%); assay type: functional
[17] = system: MGC-803; assay: Induction of cell cycle arrest in human MGC-803 cells assessed as accumulation of cells at S phase at 50 uM incubated for 24 hrs by PI staining based flow cytometry (Rvb=28.00%); assay type: functional
[18] = system: MGC-803; assay: Induction of cell cycle arrest in human MGC-803 cells assessed as accumulation of cells at G2/M phase at 100 uM incubated for 24 hrs by PI staining based flow cytometry (Rvb=12.91%); assay type: functional
[19] = system: MGC-803; assay: Induction of ferroptosis in human MGC-803 cells assessed as increase in intracellular lipid peroxide and ROS level by measuring increase in green fluorescence intensity at 50 uM incubated for 24 hrs by BODIPY 581/591 C11 staining based confocal microscopic analysis; assay type: functional, cell-based
[20] = system: MGC-803; assay: Induction of ferroptosis in human MGC-803 cells assessed as accumulation of intracellular ROS level by measuring increase in red fluorescence intensity at 25 to 50 uM incubated for 24 hrs by DHE staining based confocal microscopic analysis; assay type: functional, cell-based; details: dose 25-50 µM
[21] = system: MGC-803; assay: Induction of ferroptosis in human MGC-803 cells assessed as appearance of ruptured mitochondria at 5 uM incubated for 24 hrs by TEM analysis; assay type: functional, cell-based
Method in brief: (§4)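 Cell samples prefixed in 3% glutaraldehyde, postfixed in 1% osmium tetroxide, dehydrated through graded acetone (30–100%), embedded in Epon812, cut into 60–90 nm ultrathin sections on copper grids, stained with uranyl acetate 10–15 min and lead citrate 1–2 min at room temperature, examined by TEM.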

[22] = system: MGC-803; assay: Induction of ferroptosis in human MGC-803 cells assessed as reduction in mitochondrial cristae at 5 uM incubated for 24 hrs by TEM analysis; assay type: functional, cell-based; method in brief: as §4
[23] = Toxicity in nude mouse xenografted with human MGC-803 cells assessed as effect on animal behavior at 24 to 48 mg/kg, ip administered once every two days for 21 days; assay type: organism-based; details: in vivo, 504 h, dose 24-48 mg/kg, time 21 day; method in brief: as §2
[24] = system: calf thymus DNA (Bos taurus); assay: Competitive binding affinity to calf thymus DNA in presence of propidium iodide by fluorescence intercalator displacement assay

Which results are given for CN(C)CCN1C(=O)c2cccc3c(N4CCN(C(=O)CCOCCOCCOCCOCCNC(=O)CCCCC5SCC6NC(=O)NC65)CC4)ccc(c23)C1=O (centres undefined)?
Activity [1]: 26.25%; IC50 [2]: > 50 µM; IC50 [3]: > 50 µM; IC50 [4]: > 50 µM; IC50 at 48 h [5]: > 50 µM; half-life at 2 µM [6]: 36.6 min; inhibition in vivo at 48 mg/kg [7]: 65.5%; Activity [8]: Non-Toxic; Activity [9]: Non-Toxic; inhibition in vivo at 12 mg/kg [10]: 29.6%; inhibition in vivo at 24 mg/kg [11]: 74.8%; Activity [12]: Non-Toxic; Activity [13]: Non-Toxic; Activity [14]: Non-Toxic; Activity [15]: Active; Activity [16]: 22.7%; Activity [17]: 40.58%; Activity [18]: 18.57%; Activity [19]: Active; Activity [20]: Active; Activity [21]: Active; Activity [22]: Active; Activity [23]: Non-Toxic; Activity [24]: Active
